In one series the test system is bEND. As to the kind of experiment: Reduction in mouse PTEN mRNA level expressed in mouse bEND cells. It counts as functional, cell-based. The gist of the method:
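bEND mouse brain endothelial cells transfected with ASO using lipofectin; PTEN mRNA reduction measured over a dose range; IC50 taken from dose-response curves.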

The subject of series [1] is Mus musculus. As to the kind of experiment: Reduction of PTEN mRNA level in ip dosed BALB/c mouse liver after 72 hrs. It counts as functional.
Series [2] is filed under the species Mus musculus. As to the kind of experiment: Binding affinity to mouse PTEN mRNA assessed as melting temperature. The gist of the method: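 Tm of ASO–RNA duplex, i.e. melting temperature of the ASO hybridised to its complementary RNA.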
For series [3], the system named is Mus musculus. As to the kind of experiment: Reduction of PTEN mRNA level in BALB/c mouse liver at 60 mg/kg, ip after 72 hrs. It is filed as functional, organism-based. Also noted: dose 60 mg/kg.
The test system of series [4] is Mus musculus. Kind of series: Reduction of PTEN mRNA level in BALB/c mouse liver at 37 mg/kg, ip after 72 hrs. It counts as functional, organism-based. Further details: dose 37 mg/kg.
In series [5] the test system is Mus musculus. As to the kind of experiment: Hepatotoxicity in BALB/c mouse assessed as increase in liver ALT level at 60 mg/kg, ip after 72 hrs. It counts as toxicity, organism-based. Also noted: dose 60 mg/kg, route intraperitoneal. To be noted: in vivo.

Active and inactive are the calls of the source. The calls are words filed in the database; no cut-off is given here.

By IC50 is commonly meant the concentration at which inhibition is half-maximal. A lower IC50 goes with higher potency. In general, ED50 refers to the midpoint of the dose-response relation. In the series on bEND, `COC[C@H]1O[C@H]2[C@H](n3cc(C)c(N)nc3=O)O[C@]1(COP(O)(=S)O[C@H]1[C@H]3O[C@H](COC)[C@]1(COP(O)(=S)O[C@H]1C[C@H](n4cc(C)c(=O)[nH]c4=O)O[C@@H]1COP(O)(=S)O[C@H]1[C@@H](O)[C@H](n4cnc5c4N=CNC5N)O[C@@H]1COP(O)(=S)O[C@H]1[C@@H](O)[C@H](n4cnc5c(=O)[nH]c(N)nc54)O[C@@H]1COP(O)(=S)O[C@H]1[C@@H](O)[C@H](n4ccc(N)nc4=O)O[C@@H]1COP(O)(=S)O[C@H]1[C@@H](O)[C@H](n4cnc5c(N)ncnc54)O[C@@H]1COP(O)(=S)O[C@H]1[C@@H](O)[C@H](n4ccc(N)nc4=O)O[C@@H]1COP(O)(=S)O[C@H]1C[C@H](n4cc(C)c(=O)[nH]c4=O)O[C@@H]1COP(O)(=S)O[C@H]1[C@@H](O)[C@H](n4cnc5c(=O)[nH]c(N)nc54)O[C@@H]1COP(O)(=S)O[C@H]1[C@@H](O)[C@H](n4cnc5c(=O)[nH]c(N)nc54)O[C@@H]1COP(O)(=S)O[C@H]1[C@@H](O)[C@H](n4ccc(N)nc4=O)O[C@@H]1COP(O)(=S)O[C@H]1[C@H]4O[C@H](COC)[C@]1(COP(O)(=S)O[C@H]1[C@H]5O[C@H](COC)[C@]1(CO)O[C@H]5n1ccc(=O)[nH]c1=O)O[C@H]4n1cc(C)c(N)nc1=O)O[C@H]3n1ccc(=O)[nH]c1=O)[C@H]2O` (some centres undefined) came in with an IC50 of 6 nM. In addition, the 50% effect level with Mus musculus [1] (ED50) was put at a dose of 29 mg/kg. The Tm in the series listed under Mus musculus [2] turned out to be 56.9 °C.

`COCCO[C@@H]1[C@H](O)[C@@H](COP(O)(=S)O[C@H]2[C@@H](OCCOC)[C@H](n3ccc(=O)[nH]c3=O)O[C@@H]2COP(O)(=S)O[C@H]2C[C@H](n3cc(C)c(=O)[nH]c3=O)O[C@@H]2COP(O)(=S)O[C@H]2[C@@H](O)[C@H](n3cnc4c3N=CNC4N)O[C@@H]2COP(O)(=S)O[C@H]2[C@@H](O)[C@H](n3cnc4c(=O)[nH]c(N)nc43)O[C@@H]2COP(O)(=S)O[C@H]2[C@@H](O)[C@H](n3ccc(N)nc3=O)O[C@@H]2COP(O)(=S)O[C@H]2[C@@H](O)[C@H](n3cnc4c(N)ncnc43)O[C@@H]2COP(O)(=S)O[C@H]2[C@@H](O)[C@H](n3ccc(N)nc3=O)O[C@@H]2COP(O)(=S)O[C@H]2[C@@H](O)[C@H](n3cc(C)c(=O)[nH]c3=O)O[C@@H]2COP(O)(=S)O[C@H]2[C@@H](O)[C@H](n3cnc4c(=O)[nH]c(N)nc43)O[C@@H]2COP(O)(=S)O[C@H]2[C@@H](O)[C@H](n3cnc4c(=O)[nH]c(N)nc43)O[C@@H]2COP(O)(=S)O[C@H]2[C@@H](O)[C@H](n3ccc(N)nc3=O)O[C@@H]2COP(O)(=S)O[C@H]2[C@@H](OCCOC)[C@H](n3cc(C)c(N)nc3=O)O[C@@H]2COP(O)(=S)O[C@H]2[C@@H](OCCOC)[C@H](n3ccc(=O)[nH]c3=O)O[C@@H]2COP(=O)(O)O)O[C@H]1n1cc(C)c(N)nc1=O` (some centres undefined) had an IC50 in the series with bEND of more than 20 nM. The molecule further yielded an ED50 with Mus musculus [1] of more than 45 mg/kg. The Tm in the series filed under Mus musculus [2] stood at 50.8 °C.

Consider `Cc1cn([C@@H]2O[C@@]3(COP(O)(=S)O[C@H]4[C@H]5OC[C@]4(CO)O[C@H]5n4cc(C)c(N)nc4=O)CO[C@@H]2[C@@H]3OP(O)(=S)OC[C@H]2O[C@@H](n3cnc4c(N)ncnc43)[C@H](O)[C@@H]2OP(O)(=S)OC[C@H]2O[C@@H](n3cnc4c(=O)[nH]c(N)nc43)[C@H](O)[C@@H]2OP(O)(=S)OC[C@H]2O[C@@H](n3cnc4c(=O)[nH]c(N)nc43)[C@H](O)[C@@H]2OP(O)(=S)OC[C@H]2O[C@@H](n3cc(C)c(=O)[nH]c3=O)C[C@@H]2OP(O)(=S)OC[C@H]2O[C@@H](n3ccc(N)nc3=O)[C@H](O)[C@@H]2OP(O)(=S)OC[C@H]2O[C@@H](n3ccc(N)nc3=O)[C@H](O)[C@@H]2OP(O)(=S)OC[C@H]2O[C@@H](n3ccc(N)nc3=O)[C@H](O)[C@@H]2OP(O)(=S)OC[C@H]2O[C@@H](n3cnc4c(=O)[nH]c(N)nc43)[C@H](O)[C@@H]2OP(O)(=S)OC[C@H]2O[C@@H](n3cnc4c(=O)[nH]c(N)nc43)[C@H](O)[C@@H]2OP(O)(=S)OC[C@H]2O[C@@H](n3cc(C)c(=O)[nH]c3=O)C[C@@H]2OP(O)(=S)OC[C@@]23CO[C@@H]([C@H](n4cc(C)c(=O)[nH]c4=O)O2)[C@@H]3OP(O)(=S)OC[C@@]23CO[C@@H]([C@H](n4ccc(N)nc4=O)O2)[C@@H]3O)c(=O)nc1N` (some centres undefined), for which the outcome with Mus musculus [3] and in the series with Mus musculus [4] was Active. The Activity entry in the series on Mus musculus [5] is “Non-toxic”.

The record behind these values is ChEMBL document CHEMBL1140861, “Short antisense oligonucleotides with novel 2'-4' conformationaly restricted nucleoside analogues show improved potency without increased toxicity in animals” (J Med Chem, 2009).
